Measured values as given in PubChem BioAssay AID651647 (Sanford-Burnham Center for Chemical Genomics, 2012).
About 220 (0.061%) of roughly 360,000 compounds were called active. Only a selection was taken, and actives are over-represented in it overall. Unmarked numbers belong to inactive results.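 Rule for the calls: active = GFP/RFP ratio change of at least 30% with cell ATP level not reduced by more than half and red fluorescence within 50% of control; inactive = the rest, inconclusive results apart.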

What follows are molecules tested against Matrix metalloproteinase-14 (Homo sapiens) (UniProt P50281) (assay: MT1-MMP activation inhibitors, cellular reporter – HT1080 RFP-PRO-GFP cells, GFP/RFP fluorescence, primary screen (AID 651647)). Details: overnight, at 20 µM, stronger effect = higher value, percent of plate control window, DMSO zero.
Method in brief: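 Test system: HT1080 RFP-PRO-GFP cells; Benchmarks: DMSO and RFP-L50D-GFP cell wells; Timing: cells overnight before dosing, compound overnight, 37 °C, 5% CO2; Compound: one 20 µM compound dose with 1% DMSO; Read-out: GFP/RFP fluorescence ratio.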

SMILES	GFP/RFP ratio change
Cc1ccc(S(=O)(=O)N2CC(C)N(S(C)(=O)=O)C2)cc1 (stereo not drawn)	0.163%
O=C1NC[C@H](CCCCN2C[C@H](Cc3ccc(O)cc3)N(CC3CCCCC3)C(=O)C2=O)N(CCc2ccccc2)C1=O	1.64%
CCOC(=O)C1CCN(C(=O)Nc2ccc(C)c(Cl)c2)CC1	2.62%
O=C(COC(=O)c1ccc(S(=O)(=O)N2CCCCCC2)cc1)Nc1ccccc1C(F)(F)F	-2.08%
CCC1(C)N(O)C(C)(C)C(c2ccc(OC)cc2)=[N+]1[O-] (stereo not drawn)	5.6%
N#Cc1ccc(-c2nc3c(Cl)cc(C(F)(F)F)cn3c2Cc2ccccc2C(F)(F)F)cc1	1.7%
CC(=O)c1cccc(-c2cnc3c(NC=O)cc(-c4ccc(N5CCN(C)CC5)cc4)cn23)c1	-9.51%
CCc1ccnc(NS(=O)(=O)c2ccc3c(c2)OCCO3)c1	3.33%
CC[N+]1(CC)CC2=Cc3ccccc3CC2C1 (stereo not drawn)	0.892%
CSc1cccc(NC(=O)C2CCCN2S(=O)(=O)c2ccc3c(c2)CCC(=O)N3)c1 (stereo not drawn)	-0.538%
Cc1ccccc1C(=O)O	-0.112%
CCn1cc(CCC(=O)NCc2ccc(F)cc2)c2ccccc21	1.53%
CCOC(=O)N1CCC(c2cc(=O)n(-c3ccccc3)[nH]2)CC1	9.16%
COc1ccc(NC(=O)C(C)N2c3cccc4cccc(c34)S2(=O)=O)c(OC)c1 (stereo not drawn)	3.17%
CCOC(=O)C1(O)CC(C)=NN1C(=O)c1cccc(Br)c1 (stereo not drawn)	7.72%
CC1(C)CC(=O)NC=C(c2ccccc2)C1	0.817%
C[C@@H](CN1CCC[C@H]1CN1C(N)=NC[C@@H]1Cc1ccccc1)N1C[C@@H](Cc2ccccc2)N(CCCC2CCCC2)C1=N	1.74%
CCOC(=O)C1C(c2ccc(OC)c(OC)c2)c2c([nH][nH]c2=O)CC1(C)O (stereo not drawn)	4.39%
CC1(C)CC(O)C(CCC(O)c2ccccc2)C(C)(C)N1 (stereo not drawn)	-4.83%
CCc1ccc(NC(=O)N[C@H](C(=O)O)C(C)CC)cc1 (stereo partly drawn)	2.36%
Cc1ccc(-c2nc(CSCC(=O)NC3CCN(Cc4ccccc4)CC3)c(C)o2)cc1	1.7%
O=C(C1CCN(S(=O)(=O)Cc2ccccc2)CC1)N1CCCc2ccccc21	-2.92%
CCCCCCN1C[C@H](O)[C@@H](n2cc(C3CC3)nn2)C[C@@H]1c1ccc(Cl)cc1	2.78%
CC(C)CC(O)C1CCN(C(=O)CCc2nnc(-c3ccc4c(c3)OCO4)o2)CC1 (stereo not drawn)	1.69%
O=c1[nH]snc1-c1c(Cl)cccc1Cl	-2.44%

SMILES	GFP/RFP ratio change
CCCc1c(C(=O)N/N=C(\C)CCc2ccc(OC)cc2)nnn1-c1nonc1N	0.35%
COc1cc(NC(=O)CCS(=O)(=O)c2ccc3c(c2)oc(=O)n3C)cc(OC)c1	0.489%
CN(C)CCCn1c(SCc2ccc(Cl)cc2)nnc1-c1ccncc1	1.22%
COc1ccc(C)cc1Nc1nc(-c2c(C)[nH]c3ccccc23)cs1	47.3% (active)
CC(=O)c1c(O)cc2n(c1=O)-c1ccc(Cl)cc1C2(C)C	-5.09%
O=c1[nH]c2ccccc2n2c(-c3ccccc3)nnc12	2.93%
O=C(c1cc(Cl)cc(Cl)c1)N1CCC(=O)N(C(COCc2ccccc2)Cc2ccccc2)CC1 (stereo not drawn)	-5.95%
Cc1cc(C)cc(Oc2nc3c(C)cccn3c(=O)c2/C=C(\C#N)C(=O)NC2CCS(=O)(=O)C2)c1 (stereo not drawn)	-5.71%
COc1ccc2c(c1)C=CC1(O2)N(CCO)c2ccccc2C1(C)C (stereo not drawn)	52% (active)
COc1ccc(S(=O)(=O)N2CCC(C(=O)NCCC(=O)NCc3cccc(OC)c3)CC2)cc1	0.341%
Cc1ccc2c(c1)N(S(=O)(=O)c1cc(-c3cc(C)no3)ccc1C)CCO2	0.714%
O=c1[nH]nc(SCCS(=O)(=O)c2ccc(F)cc2)n1-c1ccccc1C(F)(F)F	1.01%
CN(C)c1ccc(C=NCCc2ccc(S(N)(=O)=O)cc2)cc1	3.81%
O=Cc1c(NCCc2cccc(F)c2)c2ccccc2[nH]c1=O	-3.4%
O=C(CSc1nnc(-c2ccoc2)o1)N1CCOCC1	-1.67%
COc1cc(C2C(N3C(=O)c4ccccc4C3=O)C(=O)N2c2ccc(C)c(C)c2)cc(OC)c1OC (stereo not drawn)	4.49%
CCOc1ccc(NC(=O)[C@H](C)NC(=O)C2CC(=O)N(c3ccc(OC)cc3)C2)cc1 (stereo partly drawn)	0.231%
CCN1CCN(c2c(Cl)cccc2NC(=O)c2ccc(Br)o2)CC1	6.59%
S=C1Nc2cc(Cl)ccc2Sc2ccccc21	1.33%
O=C1CCC(C(=O)N2CCC(O)(c3ccccc3)CC2)CN1CCc1ccccc1 (stereo not drawn)	-2.93%
CC1(c2ccccc2Cl)NC(=O)N(CC(=O)NC(=O)NCc2ccco2)C1=O (stereo not drawn)	-1.98%
CC1(C)CC(=O)C(C2=NC(C)(C)Cc3ccccc32)=C(O)C1	-1.97%
N/C(=N\OS(=O)(=O)c1cccc([N+](=O)[O-])c1)c1ccncc1	1.12%
CN=C1C=C/C(=N/N=c2\ccn(O)cc2C)C=C1C	61% (active)
COc1ccc(C)cc1NC(=O)CCCN1C(=O)NC(C)(C)C1=O	-3.61%

SMILES	GFP/RFP ratio change
CC1(C)CC(=O)C(N=Nc2ccc(S(=O)(=O)N3CCCCCC3)cc2)=C(O)C1	3.46%
CCCCCCCCOC1OC(CO)C(O)C(O)C1NC(C)=O (stereo not drawn)	0.0413%
O=P(O)(CP(=O)(c1ccccc1)c1ccccc1)c1ccccc1O	2.61%
Cc1noc(COc2ccccc2OCc2onc(C)c2Cl)c1Cl	-3.96%
CC(C)COC(=O)C1C2C=CC3(CN(C(C)c4ccc(Br)cc4)C(=O)C13)O2 (stereo not drawn)	3.45%
O=C(CCN1CCN(C/C=C/c2ccccc2)CC1)Nc1cccc(F)c1	5.08%
COc1ccc(C(=O)CN2C(=O)NC(C)(c3ccc(C)cc3)C2=O)cc1OC (stereo not drawn)	5.51%
CNC(=S)N1CCC(NC(=O)C(Cc2ccc(F)cc2)NC(C)=O)CC1 (stereo not drawn)	-0.719%
COCCNC(=O)COc1ccc(N(C)S(=O)(=O)c2ccc3ccccc3c2)cc1	0.935%
COc1ccc(-c2noc(C(C)NS(=O)(=O)c3ccc(NC(C)=O)cc3)n2)cc1 (stereo not drawn)	-4.06%
O=S(=O)(Nc1ncccn1)c1ccc(NS(=O)(=O)c2cccc(Cl)c2Cl)cc1	-0.508%
Brc1ccc(Nc2c3c(nc4ncnn24)CCC3)cc1	1.92%
O=[N+]([O-])c1ccc(N2CCNCC2)cc1NCc1cccnc1	-8.92%
O=C(NCCN1CCOCC1)c1ccccc1N1C(=O)[C@@H]2Cc3c([nH]c4ccccc34)C(c3cccc(Cl)c3)N2C1=O (stereo partly drawn)	-1.74%
Cc1[nH]c2ccccc2c1-c1ccc(Cl)nn1	-0.969%
Cc1cc(-c2nnc(SCC(=O)Nc3ccc(S(N)(=O)=O)cc3)n2N)n[nH]1	-2.72%
Cc1cc(-c2nnc(CCC(=O)NC(c3ccccc3)c3ccccc3)o2)no1	-0.114%
O=C(Nc1ccn(CCCNCc2ccc3[nH]ccc3c2)c(=O)n1)OCc1ccccc1	-0.535%
CC(C)[C@H](NC(=O)N1CCn2c1nc1ccccc12)C(=O)NCCc1ccccc1	1.13%
Cc1ccccc1S(=O)(=O)NC(=O)C1(C)CCN1C(=O)C1(c2ccc(Cl)cc2)CC1 (stereo not drawn)	0.579%
COC(=O)C(NS(=O)(=O)c1ccc(F)cc1)c1ccccc1 (stereo not drawn)	0.566%
CC1CC(C)CN(CCCNC(=O)Cn2ncc3c([nH]c4ccccc43)c2=O)C1 (stereo not drawn)	-6.2%
COC(=O)NNC(=O)C1CCC(C)CC1 (stereo not drawn)	0.231%
O=C(c1cccc(S(=O)(=O)N2CCCCCC2)c1)N1CCN(Cc2ccccc2)CC1	-4.24%
CCCOC1CCCN(C(=O)c2cc(COc3cncc(Cl)c3)on2)C1 (stereo not drawn)	0.805%

SMILES	GFP/RFP ratio change
O=C1CCCC(O)=C1N=Nc1ccc(S(=O)(=O)N2CCOCC2)cc1	48.9% (active)
COC1=C/C(=C/c2c(N)n3nc(CC(=O)N4CCOCC4)sc3nc2=O)C=CC1=O	-33.2%
Cc1cccc(C)c1NC(=O)C(Cl)C(=O)c1ccccc1 (stereo not drawn)	-3.13%
O=c1ccc2c(-c3ccccc3S(=O)(=O)O)c3ccc(O)c(O)c3oc-2c1O	49.3% (active)
CC(Sc1nc2cc(Cl)ccc2s1)C(=O)Nc1ccc2c(c1)OCO2 (stereo not drawn)	3.37%
CCOC(=O)/C(N=Nc1cc(C(=O)O)cc(C(=O)O)c1)=C(\O)CCl	-3.33%
O=C(CSc1nc(C2CC2)nc2ccccc12)Nc1cccc(O)c1	-3.6%
O=C(c1ccco1)N1CCN(C(=O)C2CC(c3ccc(F)cc3)=NO2)CC1 (stereo not drawn)	1.83%
CC(C)CC(=O)N1CCN(Cc2cccc(Cl)c2)CC1	-0.171%
Cc1cc2ccccc2n1CCNC(=O)COc1ccc2ccccc2c1	30.8% (active)
O=C(c1cccc(S(=O)(=O)N2CCCC2)c1)N(Cc1ccco1)C1CCS(=O)(=O)C1 (stereo not drawn)	-1.85%
Cc1ccc(Nc2ccccc2N)cc1	-12%
COc1cccc(NC(=O)Cn2c3ccc(F)cc3c3nc4n(c(=O)c32)CCS4)c1	1.54%
C/C(=N\c1nc2ccccc2n1C)c1cc(Cl)ccc1O	1.93%
O=C(COC(=O)c1ccc(NS(=O)(=O)c2cccs2)cc1O)Nc1ccc(F)cc1	4.53%
Cc1nn(C)c(Oc2ccccc2)c1CCNS(=O)(=O)c1ccc(F)cc1	0.853%
COc1ccc2oc(C(=O)N(CC(C)C)C3CCS(=O)(=O)C3)c(C)c2c1 (stereo not drawn)	1.26%
CCc1ccnc(NC(=O)Nc2ccc(OCc3ccccc3)cc2)c1	3.94%
C/C=N/N(c1ccccc1)c1ccccc1	-0.385%
O=C1CCCC(O)=C1N=Nc1ccc2ncsc2c1	4.19%
Nc1ccc(Nc2ccccc2)cc1	44% (active)
O=C(NCCCn1ccnc1)C1CCCN(S(=O)(=O)c2cc(Cl)ccc2Cl)C1 (stereo not drawn)	0.609%
NS(=O)(=O)c1ccc(CCNC(=O)CCCn2c(SCC(=O)N3CCCC3)nc3ccsc3c2=O)cc1	-1.21%
